In paper PMC10621021 (ACS Omega, 2023):
“And” between values parts separate entries of the source, which are not always exact repeats. Equal values may be shown once.

Legend:
MDA-MB-231 = test: MTT cell viability, MDA-MB-231; assay type: cell-based, human; details: 25 μM
HEPG2 = test: MTT cell viability, HEPG2; assay type: cell-based, human; details: 25 μM
[1] = test system: L. amazonensis promastigotes; test: Antileishmanial activity against promastigotes of L. amazonensis; assay type: cell-based, Leishmania amazonensis; details: for antileishmanial activity on promastigotes (in words): L. amazonensis promastigotes, up to 100 μM; for IC50: Leishmania amazonensis, 72 h, read-out: Promastigotes IC50, L. amazonensis promastigotes, MTT, 72 h, 6.25–100 μM
Method in brief: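 Log-phase promastigotes at 2 × 10^6 cells/mL exposed to compound 6.25–100 μM for 72 h at 25 °C. MTT (5 mg/mL solution) added for 4 h, absorbance read at 570 nm. Viability is expressed relative to untreated parasites. IC50 from three independent experiments; miltefosine was the reference.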

[2] = test system: intracellular amastigotes of L. amazonensis RFP; assay type: cell-based, Leishmania amazonensis; details: for antileishmanial activity on amastigotes (in words): L. amazonensis intracellular amastigotes, up to 100 μM
Method in brief: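 BALB/c peritoneal macrophages (3% thioglycolate-elicited), adherent, infected 10:1 with stationary-phase RFP-transfected L. amazonensis IFLA/BR/67/PH8 promastigotes. After 4 h, wash, then compound 12.5–100 μM for 72 h at 33 °C, 5% CO2. Lysis in deionized water, fluorescence Ex 540/Em 600 nm. IC50 from mean of three independent experiments.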

[3] = test system: amastigote stages of Leishmania major; details: cited from earlier work

| Structure (SMILES) | cytotoxicity on MDA-MB-231 (in words) (MDA-MB-231) | cytotoxicity on HEP-G2 (in words) (HEPG2) | antileishmanial activity on promastigotes (in words) [1] | antileishmanial activity on amastigotes (in words) [2] | also measured |
| --- | --- | --- | --- | --- | --- |
| CC(C)(C)CC(C)(C)Nc1c(-c2cccnc2)nc2ncccn12 [Compound 25, 2-(pyridin-3-yl)-N-(2,4,4-trimethylpentan-2-yl)imidazo[1,2-a]pyrimidin-3-amine] | no any significant cytotoxicity | no any significant cytotoxicity | evaded the activity | evaded the activity | – |
| CCCCCCCCc1nc2ncccn2c1NC(C)(C)CC(C)(C)C [Compound 28, 2-octyl-N-(2,4,4-trimethylpentan-2-yl)imidazo[1,2-a]pyrimidin-3-amine] | – | – | moderate activity | moderate activity | – |
| CC(C)(C)CC(C)(C)Nc1c(-c2cccc(C#N)c2)nc2ncccn12 [Compound 24, 3-(3-((2,4,4-trimethylpentan-2-yl)amino)imidazo[1,2-a]pyrimidin-2-yl)benzonitrile] | no any significant cytotoxicity | no any significant cytotoxicity | – | – | IC50 [1]: < 10 µM; Selectivity Index ([2]; SI: CC50 in peritoneal macrophages/IC50 in intracellular amastigotes): 10 and > 10 |
| Cc1ccc(-c2c(-c3ccccc3)nc3ccccn23)cc1 [Compound 2, 2-phenyl-3-(p-tolyl)imidazo[1,2-a]pyridine] | – | – | – | – | IC50 [3]: 4 µM |
| CC(C)(C)CC(C)(C)Nc1c(-c2cccc([N+](=O)[O-])c2)nc2ncccn12 [Compound 23, 2-(3-nitrophenyl)-N-(2,4,4-trimethylpentan-2-yl)imidazo[1,2-a]pyrimidin-3-amine] | – | – | did not show any biological activity | did not show any biological activity | – |
| COc1ccc(-c2nc3ncccn3c2NC(C)(C)CC(C)(C)C)cc1O [Compound 22, 2-methoxy-5-(3-((2,4,4-trimethylpentan-2-yl)amino)imidazo[1,2-a]pyrimidin-2-yl)phenol] | no any significant cytotoxicity | no any significant cytotoxicity | not tolerated for the antileishmanial activity | not tolerated for the antileishmanial activity | – |
| CC(C)(C)CC(C)(C)Nc1c(-c2ccccc2)nc2ncccn12 [Compound 18, 2-phenyl-N-(2,4,4-trimethylpentan-2-yl)imidazo[1,2-a]pyrimidin-3-amine] | no any significant cytotoxicity | no any significant cytotoxicity | – | – | – |
| CC(C)(C)CC(C)(C)Nc1c(-c2ccc3c(c2)OCO3)nc2ncccn12 [Compound 14, 2-(benzo[d][1,3]dioxol-5-yl)-N-(2,4,4-trimethylpentan-2-yl)imidazo[1,2-a]pyrimidin-3-amine] | – | – | – | – | IC50 [1]: 46.1 µM |
| CCCCc1nc2ncccn2c1NC(C)(C)CC(C)(C)C [Compound 27, 2-butyl-N-(2,4,4-trimethylpentan-2-yl)imidazo[1,2-a]pyrimidin-3-amine] | – | – | moderate activity | moderate activity | – |
| CC(C)(C)CC(C)(C)Nc1c(-c2cccs2)nc2ncccn12 [Compound 26, 2-(thiophen-2-yl)-N-(2,4,4-trimethylpentan-2-yl)imidazo[1,2-a]pyrimidin-3-amine] | – | – | – | showed an effect on L. amazonensis amastigotes only | – |
